Experimental findings from ChEMBL document CHEMBL4823320, “SAR of novel benzothiazoles targeting an allosteric pocket of DENV and ZIKV NS2B/NS3 proteases” (Bioorg Med Chem, 2021) are described below.

Active and inactive are the calls of the source. No cut-off for these calls is given here.

What is called Ki is the dissociation constant of the complex between target and ligand, obtained from inhibition or displacement. A low value points to a stronger hold on the target. The term IC50 denotes the concentration that inhibits the measured activity by half. The low end stands for inhibition by little substance, the high end for a need for much substance.

In data set [1] the target is Trypsin (Homo sapiens) (UniProt P07477+P07478+P35030). Put plainly: Inhibition of Trypsin (unknown origin) assessed as residual enzyme activity at 20 uM by FRET assay relative to control. Type of data set: protein assay. Put shortly: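 Trypsin in 50 mM Tris pH 8.0, 100 mM NaCl, 5 mM EDTA with 40 µM Z-Phe-Arg-AMC. Compound at 20 µM, read every 30 s for 10 min at 25 °C. Residual activity is relative to DMSO control; mean ± SD, ≥3 independent measurements.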

In data set [2] the target is T1, Genome polyprotein (dengue virus type 2, UniProt P29990). Nature of the data set: Binding affinity to DENV2 NS2B-NS3 protease by Dixon plot analysis. The method in brief: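 Fluorogenic DENV2 NS2B/NS3 assay run in 50 mM Tris pH 9.0, 20% glycerol, 1 mM Chaps, with IC50 determined at several Boc-Gly-Arg-Arg-AMC concentrations (50–200 μM). Kinetic fluorescence read at 25 °C for 10 min. Mode of inhibition assessed and apparent Ki derived by Dixon plot analysis.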

The nature of data set [3]: Chemical stability of compound in tris assay buffer at pH 9 measured after 20 hrs by HPLC/MS analysis. Format: physicochemical. The conditions noted are these: pH 9, 20 h. Put shortly: (§1)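 Compound incubated in protease assay buffer (Tris pH 9.0) under simulated assay conditions and analysed by HPLC/MS after 15 min, 90 min and 20 h. Stability is the compound peak integral in the 210 nm UV trace as a proportion of the total integral.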

Data set [4] is described as follows: Chemical stability of compound in cell culture conditions at pH 7.4 HEPES buffer measured after 20 hrs by HPLC/MS analysis. Format: physicochemical. The conditions noted are these: read-out: Stabilty. Put shortly: (§2)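 Compound incubated under simulated cell-assay conditions (HEPES pH 7.4) and analysed by HPLC/MS after 15 min, 90 min and 20 h. Stability is the compound peak integral in the 210 nm UV trace as a fraction of the total integral.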

Data set [5] in a line: Chemical stability of compound in cell culture conditions at pH 7.4 HEPES buffer measured after 15 mins by HPLC/MS analysis. Format: physicochemical. The conditions noted are these: read-out: Stabilty. The method in brief:
as §2

Data set [6] concerns Huh-7. Nature of the data set: Cytotoxicity against human Huh-7 cells assessed as cell viability after 96 hrs by CellTiter-Glo Luminescent cell viability assay. Format: cell-based. The conditions noted are these: huh-7, 96 h. The method in brief:
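Huh7 cells seeded at 4×10^3 per well and treated one day later with 1.25–40 µM compound or DMSO for 96 h. ATP-based luminescent viability read-out, normalized to untreated cells.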
On the technique in general: Cellular ATP, detected with luciferase, serves as a proxy for viable cell number.

Data set [7] deals with Severe acute respiratory syndrome coronavirus 2. Nature of the data set: Inhibition of SARS-CoV-2 Main protease assessed as residual enzyme activity at 20 uM by FRET assay relative to control. The method in brief: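 Compound at 20 μM; fluorescence read every 30 s for 10 min at 25 °C. Residual activity expressed relative to DMSO control; mean of ≥3 independent measurements.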

Data set [8] concerns the target T1, Genome polyprotein. Put plainly: Inhibition of DENV2 NS2B-NS3 protease expressed in Escherichia coli BL21(DE3) using Boc-Gly-Arg-Arg-AMC as substrate by FRET assay. The method in brief: (§3)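 Recombinant His-tagged NS2B/NS3 protease, expressed in E. coli BL21-Gold (DE3) (1 mM IPTG, 20 °C, 16 h) and purified by Ni affinity and size exclusion. Assayed in 50 mM Tris pH 9.0, 20% glycerol, 1 mM Chaps, with 100 μM Boc-Gly-Arg-Arg-AMC. Fluorescence read every 30 s for 10 min at 25 °C; inhibitor 0.01–100 μM. IC50 from a four-parameter fit of hydrolysis rate; ≥3 independent experiments.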

A short description of data set [9]: Chemical stability of compound in cell culture conditions at pH 7.4 HEPES buffer measured after 90 mins by HPLC/MS analysis. The following applies: read-out: Stabilty. Format: physicochemical. The method in brief: as §2
Data set [10] has as its target Urokinase-type plasminogen activator (Homo sapiens) (UniProt P00749). Put plainly: Inhibition of Urokinase plasminogen activator (unknown origin) assessed as residual enzyme activity at 20 uM by FRET assay relative to control. The method in brief:
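Urokinase plasminogen activator in 50 mM Tris pH 7.4, 50 mM NaCl, 0.5 mM EDTA with 240 µM Z-Gly-Gly-Arg-AMC. Compound at 20 µM, read every 30 s for 10 min at 25 °C. Residual activity is relative to DMSO control; mean ± SD, ≥3 independent measurements.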

Data set [11] is described as follows: Chemical stability of compound in tris assay buffer at pH 9 measured after 15 mins by HPLC/MS analysis. Type of data set: physicochemical. The following applies: pH 9, 0.25 h. Put shortly: as §1
Data set [12] concerns the target Nonstructural protein 3 (Zika virus, UniProt A0A024AXB9). Nature of the data set: Inhibition of ZIKV NS2B-NS3 protease expressed in Escherichia coli BL21(DE3) using Boc-Gly-Arg-Arg-AMC as substrate by FRET assay. The method in brief:
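His-tagged ZIKV NS2B/NS3 protease in 50 mM Tris pH 9.0, 20% glycerol, 1 mM CHAPS with 100 µM Boc-Gly-Arg-Arg-AMC. Dilution series 0.01–100 µM, read every 30 s for 10 min at 25 °C. IC50 from a four-parameter fit of hydrolysis rate; mean ± SD of ≥3 independent measurements.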

The subject of data set [13] is dengue virus type 2. Put plainly: Antiviral activity against DENV2 New Guinea C infected in human Huh7 cells assessed as decrease in viral RNA expression at 10 uM measured up to 72 hrs by firefly luciferase assay. Format: functional, organism-based. The conditions noted are these: Huh-7, time hrs <=72. Put shortly: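 Huh7 cells electroporated with in vitro transcribed DENV2 NGC subgenomic replicon RNA (firefly luciferase), 4×10^6 cells per 10 µg RNA. Compound at 10 µM or DMSO is added 4 h post-electroporation in medium with 15 mM HEPES and replenished at 48 h. Lysates are taken at 4–96 h and replication is expressed relative to the 4 h input value. Duplicate luminometer reads; mean ± SD, n = 3.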

Data set [14] addresses Prothrombin (Homo sapiens) (UniProt P00734). Put plainly: Inhibition of Thrombin (unknown origin) assessed as residual enzyme activity at 20 uM by FRET assay relative to control. The method in brief:
(§4)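 Compound at 20 µM, read every 30 s for 10 min at 25 °C. Residual activity is relative to DMSO control; mean ± SD, ≥3 independent measurements.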

Data set [15] has as its target Chymotrypsin (Homo sapiens) (UniProt Q99895+P17538+P40313+Q6GPI1). Put plainly: Inhibition of Chymotrypsin (unknown origin) assessed as residual enzyme activity at 20 uM by FRET assay relative to control. Format: protein assay. The method in brief:
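α-Chymotrypsin in 50 mM Tris pH 8.0, 100 mM NaCl with Succ-Leu-Tyr-AMC. Compound at 20 µM, read every 30 s for 10 min at 25 °C. Residual activity is relative to DMSO control; mean ± SD, ≥3 independent measurements.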

The target in data set [16] is T2, Sortase A (Staphylococcus aureus) (UniProt Q9S446).
T2 sequence (whole entry): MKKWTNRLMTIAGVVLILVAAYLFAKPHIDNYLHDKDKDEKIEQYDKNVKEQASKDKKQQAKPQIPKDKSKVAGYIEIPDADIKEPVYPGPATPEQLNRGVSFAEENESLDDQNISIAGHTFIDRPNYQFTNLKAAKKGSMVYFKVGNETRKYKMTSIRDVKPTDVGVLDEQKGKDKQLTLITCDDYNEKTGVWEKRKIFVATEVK
Nature of the data set: Inhibition of staphylococcus aureus Sortase A protease assessed as residual enzyme activity at 20 uM by FRET assay relative to control. The method in brief: as §4

Data set [17] can be described thus: Inhibition of Rhodesain (unknown origin) assessed as residual enzyme activity at 20 uM by FRET assay relative to control. The method in brief: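 Compound at 20 µM, fluorescence read every 30 s for 10 min at 25 °C. Residual activity is relative to DMSO control; mean ± SD, ≥3 independent measurements.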
The subject of data set [18] is Zika virus. Put plainly: Antiviral activity against ZIKV H/PF/2013 infected in human Huh7 cells assessed as decrease in viral RNA expression at 10 uM measured up to 96 hrs by renilla luciferase assay. Format: functional, organism-based. The conditions noted are these: Huh-7, time hrs <=96. The method in brief: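 Huh7 cells electroporated with in vitro transcribed ZIKV H/PF/2013 subgenomic replicon RNA (Renilla luciferase, coelenterazine substrate). Compound at 10 µM or DMSO is added 4 h post-electroporation in medium with 15 mM HEPES and replenished at 48 h. Lysates are taken at 4, 24, 48, 72 and 96 h and normalized to the 4 h input value. Duplicate reads; mean ± SD, n = 3.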

The nature of data set [19]: Inhibition of DENV2 NS2B-NS3 protease T120A/N167Q mutant expressed in Escherichia coli BL21(DE3) using Boc-Gly-Arg-Arg-AMC as substrate by FRET assay. Also on record: species or system dengue virus type 2. The method in brief: as §3
A short description of data set [20]: Chemical stability of compound in tris assay buffer at pH 9 measured after 90 mins by HPLC/MS analysis. Format: physicochemical. The following applies: pH 9, 1.5 h. Put shortly: as §1

Consider `O=C(Nc1nc2cc(O)c(O)cc2s1)c1ccc(I)cc1`, for which the Activity in [1] is 94%; in [6] it was “Non-Toxic”; in [7], 89%; in data set [10], 100%; in data set [14], 65%; in [15], 79%. The Activity in data set [16] stood at 74%; in data set [17] it was 77%. The compound also showed a Ki in data set [2] of 7.67 µM. In addition, the Stabilty in data set [3], in data set [11] and in [20] was 83% throughout. Further, the remaining at 20 h in data set [4] was 95%. Besides, the remaining at 0.25 h in [5] is 95%. Moreover, the results for the IC50 in data set [8], in data set [12] and in [19] were 4.38 µM, 0.67 µM and 8.01 µM, respectively. In data set [9], the remaining at 1.5 h was 95%. For the same compound, the outcome in data set [13] and in data set [18] was Active.
